Out of some 300,000 compounds screened, about 4,400 (1.5%) were called active. The full list was thinned out, with actives kept by preference. Values without a mark were called inactive.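 Rule for the calls: active = mean inhibition across valid replicates above about 55% (limit read from the data); inconclusive = mean below that limit but half or more replicates reach it; inactive = mean below it, under half of replicates reach it.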
Test: inhibitors of intracellular T. cruzi growth, primary screen, luminescence, NIH3T3 host cells (AID 1885);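 note: signal also drops with host cell toxicity which is not excluded here; 0% = plate median of DMSO wells and 100% = zero luminescence signal; higher percent means less beta-gal luminescence so fewer parasites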
Conditions: T. cruzi beta-gal in NIH3T3, luminescence, 90 h; stronger effect = higher value; concentration not given here
Procedure, shortened: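 compound dosing = single 50 nL compound addition per well in DMSO | material = NIH/3T3 host cells with β-galactosidase reporter T. cruzi | input = 5,000 host fibroblasts per well | timing = ≥90 h infection period, 3 h prior cell attachment | read-out basis = percent inhibition of parasite-derived β-gal signal | detection = GalScreen β-gal luminescence, detergent lysis, 60 min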
Work on `COc1cc(/C=C2\CCCc3c2nc2ccccc2c3C(=O)O)cc(Cl)c1O` yielded an inhibition of 6.47%.
With `COc1c(C)c2c(c(O)c1C/C=C(\C)CCC(=O)O)C(=O)OC2` the inhibition was 62.2% (active).
With `c1ccc(Cc2ccc(OCCn3ccnc3)cc2)cc1` the inhibition was 28.2%.
For `O=[N+]([O-])c1ccc(NCCCN2CCOCC2)c(Cl)c1`, the inhibition was 10.6%.
Work on `CC1(C)S[C@@H]2[C@H](N=CN3CCCCCC3)C(=O)N2[C@H]1C(=O)O` yielded an inhibition of 4.45%.
With `CCOc1ccc(S(=O)(=O)N2CCC(C(=O)OCc3ccc(OC)cc3)CC2)cc1` the inhibition was -1.31%.
In the case of `O=C(COC(=O)c1ncc(Cl)c(Cl)c1Cl)NNC(=O)c1ccccc1`, the inhibition is reported as -29.7%.
For `CCN(CC)P(=O)(Nc1ccc(SC(F)F)cc1)c1ccc(N(C)C)cc1NC(=O)c1ccco1` (configuration not stated), the inhibition was 68.4% (active).
`CC(C)(C)NCCCOc1ccc(Cl)cc1C(C)(C)C` gave an inhibition of 33.9%.
With `Cc1nc2ccccc2n1CC(=O)N/N=C/c1cccnc1` the inhibition was -15.1%.
Molecule `N#CCCN(C(=O)COC(=O)c1ccc(S(=O)(=O)N2CCCCCC2)cc1)c1ccccc1` has an inhibition of -2.09%.
`CC(=O)c1ccc(S(=O)(=O)N2CCN(C(=O)/C=C/c3ccc4ccccc4n3)CC2)cc1` gave an inhibition of 20.6%.
With `CC1(C)Cc2c(C#N)c(SCc3nc4ccccc4[nH]3)nc(N3CCOCC3)c2CO1` the inhibition was 23.1%.
With `COc1ccc(N(CC(=O)N2CCOCC2)S(=O)(=O)c2ccccc2)cc1Cl` the inhibition was -3.61%.
In the case of `COc1ccc(CSc2nc(N3CCOCC3)c3c(c2C#N)CC(C)(C)OC3)cc1`, the inhibition is reported as 60.5% (active).
For `O=c1oc(/C=C/c2ccccc2)nc2ccccc12`, the inhibition was -17.7%.
For `Cc1nn(CCOc2ccc(Br)cc2)c(C)c1[N+](=O)[O-]`, the inhibition was 10.6%.
In the case of `COc1cc(C(=O)Nc2oc(-c3ccccc3)c(-c3ccccc3)c2C#N)cc(OC)c1OC`, the inhibition is reported as 12.7%.
In the case of `CCc1noc(C)c1C(=O)Oc1ccc(N(C)S(=O)(=O)c2ccc(C)c(C)c2)cc1`, the inhibition is reported as 31%.
`Cc1csc(=O)n1CC(=O)OCC(=O)N(CC(C)C)c1c(N)n(Cc2ccccc2)c(=O)[nH]c1=O` gave an inhibition of -7.8%.
Molecule `O=S(=O)(O)Oc1c[nH]c2ccccc12` has an inhibition of -8.75%.
Work on `COc1nc(N=C(N)N)nc2c(C)cccc12` yielded an inhibition of 44.2%.
For `CCc1ccc2c(c1)C1(NN=C(c3ccccc3)S1)C(=O)N2` (configuration not stated), the inhibition was 73% (active).
Molecule `c1ccc(CCc2nc(-c3ccncc3)no2)cc1` has an inhibition of -6.81%.
In the case of `O=C(CCc1ccccc1)Nc1ncc([N+](=O)[O-])s1`, the inhibition is reported as 86.1% (active).
`C/C(=N\NC(=O)Cc1ccc(Br)cc1)c1cccnc1` gave an inhibition of -9.89%.
`CC(=O)c1ccc(NC(=O)c2sc3nc4n(c(=O)c3c2C)CCCCC4)cc1` gave an inhibition of -12.8%.
In the case of `Cc1oc(C)c(C(=O)NCCCC(=O)O)c1C(=O)NCCCC(=O)O`, the inhibition is reported as -21.2%.
For `COc1cc(NC(=O)CCNC(=O)Cn2ccc3ccccc3c2=O)cc(OC)c1OC`, the inhibition was -1.49%.
Work on `CCNC(=O)COc1cc(C)c(Br)c(C)c1` yielded an inhibition of 8.23%.
`O=C(NCc1ccncc1)NC12CC3CC(CC(C3)C1)C2` showed an inhibition of -15.8%.
`Cc1ccccc1Nc1nc(N)nc(CSc2ccccc2)n1` gave an inhibition of 4.95%.
In the case of `COc1cccc(COC(=O)C2CCN(S(=O)(=O)c3ccc(Cl)cc3)CC2)c1OC`, the inhibition is reported as -3.47%.
For `CCN(CC)CCCSc1nc2ccccc2s1`, the inhibition was 69.6% (active).
In the case of `Cc1nc2ccccc2nc1N/N=C/c1ccc(O)cc1O`, the inhibition is reported as 60% (active).
With `NC(=O)c1ccc(NC(=O)COC(=O)c2c3c(nc4ccccc24)/C(=C\c2ccc4c(c2)OCO4)CCC3)cc1` the inhibition was 69.5% (active).
For `O=C(Nc1ccc(OC(F)(F)F)cc1)c1ccc2c(c1)no[n+]2[O-]`, the inhibition was 34.6%.
`COc1ccc(C(CNC(=O)c2ccc(S(=O)(=O)Nc3ccccc3C)cc2)N2CCOCC2)cc1` (configuration not stated) gave an inhibition of -0.159%.
With `CCc1ccccc1NC(=O)c1ccc2snnc2c1` the inhibition was -10.4%.
With `CC1(C)O[C@H]2CC(=O)OCC23[C@H]2CC[C@@]4(C)[C@H](c5ccoc5)OC(=O)[C@H]5O[C@]54[C@]2(C)C(=O)C[C@@H]13` (some centres not stated) the inhibition was -3.05%.
`CCN(CC(=O)Nc1cc(Cl)ccc1C)C(=O)CN1C(=O)NC2(CCCC2)C1=O` gave an inhibition of 2.7%.
`COc1cc(/C=C2/SC(=S)N(Cc3ccccc3)C2=O)cc(OC)c1O` showed an inhibition of -5.6%.
In the case of `Cc1occc1C(=O)N/N=C/c1ccc(-c2cccc([N+](=O)[O-])c2)o1`, the inhibition is reported as 67.8% (active).
Molecule `O=C(N/N=C/c1cccc([N+](=O)[O-])c1)c1ccncc1` has an inhibition of -13.8%.
For `CCN1C(=O)[C@@H]2[C@@H](c3ccc(-c4ccc(OC)cc4)c(OC)c3)N3CCC[C@@]3(C(=O)OC)[C@@H]2C1=O`, the inhibition was -10.1%.
In the case of `CCCC1(C(=O)OCC)NC(c2ccc(N(C)C)cc2)C2C(=O)N(c3ccc4c(c3)OCCO4)C(=O)C21` (configuration not stated), the inhibition is reported as -15%.
`Cc1n[nH]c(=O)c2c(NC(=O)COC(=O)c3ncc(Cl)c(Cl)c3Cl)oc(C)c12` gave an inhibition of -10.3%.
For `Cc1cc(C)c(S(=O)(=O)n2cc(C(C)C(N)C(=O)O)c3ccccc32)c(C)c1` (configuration not stated), the inhibition was -6.09%.
For `Cc1ccccc1NC(=O)NCC1CCN(Cc2cccc(Cl)c2)CC1`, the inhibition was 57.5% (active).
`Cc1ccccc1C(=O)NCC(c1ccco1)N1CCc2ccccc21` (configuration not stated) showed an inhibition of 12%.
Work on `COc1ccc(Oc2c(Cl)cnn(-c3ccccc3)c2=O)cc1` yielded an inhibition of -11.4%.
Molecule `CS(=O)(=O)c1ccc2nc(NC(=O)c3ccc(N4CCCC4=O)cc3)sc2c1` has an inhibition of 0.975%.
In the case of `CCOC(=O)CNc1nc(Cl)nc(Nc2ccc(OC)cc2OC)n1`, the inhibition is reported as -0.745%.
In the case of `CN(C)CCOCCOc1ccc(Cl)c2ccccc12`, the inhibition is reported as 33.2%.
With `CCc1cc(C(N)=O)c(NC(=O)c2ccc(OC)cc2)s1` the inhibition was 15.5%.
With `Cc1ccc(-c2noc(CSc3nnc(-c4ccncc4)n3-c3ccc(F)cc3)n2)cc1` the inhibition was 9.52%.
With `OCCNc1nc(Nc2ccc(Cl)c(Cl)c2)nc2ccccc12` the inhibition was 64.3% (active).
`CCN(CC)S(=O)(=O)c1ccc(C(=O)N2CCN(C3=NS(=O)(=O)c4ccccc43)CC2)cc1` gave an inhibition of 0.744%.
`N=c1oc2ccccc2cc1C(=O)NCc1ccccc1` showed an inhibition of -12.9%.
`COc1ccc(-c2nc(CCNC(=O)c3ccc(Br)o3)cs2)cc1` gave an inhibition of 9.33%.
`Cc1cc(C(=O)N/N=C/c2cc([N+](=O)[O-])cc(C)c2O)n[nH]1` showed an inhibition of -40.2%.
In the case of `Nn1c(SCc2ccccc2)nnc1C1CCCCC1`, the inhibition is reported as 2.33%.
`CN(C)CCCN(C(=O)c1ccc(S(=O)(=O)N2CCCCCC2)cc1)c1nc2ccc(Br)cc2s1` gave an inhibition of 23.2%.
`COc1ccc(C(C)NC(=O)C2CCCC2)cc1` (configuration not stated) gave an inhibition of -4.14%.
For `COc1ccc(C2CC(c3ccc(C)cc3)Nc3nc(N)nn32)cc1` (configuration not stated), the inhibition was 61.3% (active).
Molecule `COc1ccccc1C(CNC(=O)c1cccc(NS(=O)(=O)c2ccc(Br)cc2)c1)N(C)C` (configuration not stated) has an inhibition of 0.0669%.
In the case of `O=C(O)c1ccccc1CSc1nc2ccccc2s1`, the inhibition is reported as -11.7%.
`C=C(C)COc1ccc(-c2n[nH]c(C)c2-c2ccccc2)c(O)c1` showed an inhibition of -19.2%.
With `Cc1cccc(C)c1OCC(O)CN1CCCCC1` (configuration not stated) the inhibition was -1.54%.
Molecule `FC(F)(F)c1cccc(-c2nc(COc3ccc(Cl)cc3Cl)no2)c1` has an inhibition of 1.05%.
Work on `C=CCNC(=S)/N=c1/ccccn1Cc1ccccc1` yielded an inhibition of 36.1%.
Molecule `COc1ccc(C(C)=O)cc1COc1ccc(Cl)c(C)c1` has an inhibition of 14.6%.
`O=C1CC(Sc2ncn[nH]2)C(=O)N1c1ccccc1` (configuration not stated) showed an inhibition of 23.3%.
With `Cc1ccc(OCCCCN2CCCCC2)c(Br)c1` the inhibition was 54.8% (active).
In the case of `Clc1ccc(C[n+]2cc(-c3ccccc3)n3c2CCC3)cc1`, the inhibition is reported as 27.8%.
In the case of `Cc1ccc(C2CC(c3cccc(Br)c3)n3nc(N)nc3N2)cc1` (configuration not stated), the inhibition is reported as 14.7%.
With `Fc1ccccc1COc1cccc2cccnc12` the inhibition was -0.777%.
`CCOc1ccc(-n2c(SCC(=O)OC)nc3sc4c(c3c2=O)CCN(C)C4)cc1` showed an inhibition of 5.98%.
With `c1ccc2c(NC3C4CC5CC(C4)CC3C5)nc(N3CCOCC3)nc2c1` (configuration not stated) the inhibition was 54.9% (active).
With `CCCCCCc1ccc(O)cc1O` the inhibition was 63.7% (active).
Molecule `NNC(=O)CSc1nnc(-c2ccccc2)n1-c1ccccc1` has an inhibition of -6.88%.
In the case of `Cc1cc(Cl)ccc1OCc1nc(-c2ccncc2)no1`, the inhibition is reported as 74.8% (active).
Molecule `O=C(CCCN1C(=O)/C(=C\c2ccco2)SC1=S)Nc1cccc2ccccc12` has an inhibition of -4.25%.
Molecule `COc1ccccc1CCNC(=O)CN1C(=O)NC2(CCCC2)C1=O` has an inhibition of -8.97%.
`O=C(CN1CCN(C/C=C/c2ccccc2)CC1)Nc1ccc(F)cc1F` showed an inhibition of 32.3%.
For `COc1ccc(N2CCC(CNC(=S)Nc3c(C)cccc3C)C2)cc1` (configuration not stated), the inhibition was 55.3% (active).
For `CC1(c2ccccc2)CC(C)(C)N(C(=O)c2cc([N+](=O)[O-])cc([N+](=O)[O-])c2)c2ccccc21` (configuration not stated), the inhibition was 62.7% (active).
With `Cc1ccc(-c2ccc(/C=N/NC(=O)CN3CCOCC3)o2)cc1[N+](=O)[O-]` the inhibition was -11.4%.
Work on `Cc1ccccc1-n1c(SCC(=O)NCc2cccs2)nnc1-c1ccncc1` yielded an inhibition of 9.95%.
`CC(=O)c1sc(N/N=C\c2ccc(C)cc2)nc1C` showed an inhibition of -6.96%.
For `Cc1ccc(S(=O)(=O)n2cccc2CO)cc1`, the inhibition was -12.2%.
For `Cc1nnc(SCC(=O)N2c3ccccc3C(C)(c3ccc(Cl)cc3)CC2(C)C)s1` (configuration not stated), the inhibition was 37.3%.
